# Shown are actives, neighbours in structure and some others; about 1% of the full set was active somewhere.
# b-catenin transl: modulators of beta-catenin nuclear translocation, primary screen, imaging, HeLa cells, immunofluorescence, high-content; nuclear translocation activity, % at 5 µM; 190,000 tested, 0.3% active;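 active = nuclear translocation activity above 50% at 5 µM, with a well cell count of 50 or more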;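 also: per-cell ratio of nuclear to cytoplasmic median beta-catenin stain intensity; plate controls were DMSO negative control for no effect and GSK-3 inhibitor IX positive control for full effect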
#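 test system = HeLa cells, endogenous beta-catenin | dosing = single 5 µM dose plus 0.02–20 µM confirmation series | times = compound treatment 24 h, 37°C, 5% CO2 | technique = beta-catenin immunofluorescence imaging with DAPI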
# ABCG2 inh: ABCG2 efflux pump inhibitors, primary screen, multiplex with ABCB1, IgMXP3 cells, flow cytometry; Broad substrate specificity ATP-binding cassette transporter ABCG2 (Homo sapiens), Q9UNQ0; AID 1325, 2008; 190,000 tested, 0.1% active; inhibition, % at 6.6 µM; JC-1 efflux;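 active = inhibition above 80%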;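 also: 0% = DMSO and 100% = nicardipine control wells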
# Target sequence (Q9UNQ0 whole entry, looked up): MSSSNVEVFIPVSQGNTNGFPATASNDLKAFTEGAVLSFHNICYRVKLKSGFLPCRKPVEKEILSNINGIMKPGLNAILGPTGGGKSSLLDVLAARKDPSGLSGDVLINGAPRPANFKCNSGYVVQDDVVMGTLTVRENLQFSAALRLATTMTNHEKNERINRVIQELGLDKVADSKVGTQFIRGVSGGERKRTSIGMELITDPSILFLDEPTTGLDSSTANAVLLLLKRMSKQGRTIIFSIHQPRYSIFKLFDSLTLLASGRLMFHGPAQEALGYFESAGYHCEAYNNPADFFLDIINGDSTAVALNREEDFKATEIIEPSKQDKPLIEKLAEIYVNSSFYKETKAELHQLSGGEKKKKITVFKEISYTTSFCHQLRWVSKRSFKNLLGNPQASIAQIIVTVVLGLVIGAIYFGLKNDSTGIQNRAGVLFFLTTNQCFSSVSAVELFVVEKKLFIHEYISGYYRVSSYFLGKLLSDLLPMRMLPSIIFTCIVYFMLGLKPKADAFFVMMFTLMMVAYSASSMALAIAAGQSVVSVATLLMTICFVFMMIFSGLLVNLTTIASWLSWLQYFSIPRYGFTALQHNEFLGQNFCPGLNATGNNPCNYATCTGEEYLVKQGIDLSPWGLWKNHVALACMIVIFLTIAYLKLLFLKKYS
#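 test system = two drug-resistant human cell lines, ABCG2 and ABCB1 | amount = 3 million cells/mL final, two lines in 1:1 ratio | reagent = JC-1 transporter substrate | doses = one concentration, 6.6 µM final | incubation = 10 min at 25 °C | signal = flow cytometric JC-1 green MFI at 530 nm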
# PKD1 kinase inh: inhibitors of human PKD1 kinase, biochemical, fluorescence polarization | PKD1 kinase fluorescence polarization assay | inhibition, % (concentration not given with the values) | 200,000 tested, 0.056% active | AID 797, 2007; in the data active = inhibition above about 50%
# MT stabilizer: microtubule stabilizers in HeLa cells, primary screen, imaging, high-content imaging; HeLa tubulin immunostaining HCS, 24 h; share of cells brighter than vehicle mean+2SD; 200,000 tested, 0.83% active; % tubulin-high responders, % at 10 µM; AID 2205, 2009;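 active = plate Z-score above 3 for both tubulin-high and condensed-nucleus cell shares, with cell loss under 80%, at 10 µM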;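 also: anti alpha tubulin signal scored within the nucleus-defined area of each cell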
# ABCB1 inh: ABCB1 efflux pump inhibitors, primary screen, cell-based, multiplex, flow cytometry, ABCG2 counter-screen; CCRF-Adr cells, JC-1 efflux; inhibition, % at 6.6 µM; 190,000 tested, 0.067% active; AID 1326, 2008; in the data active = inhibition above about 40%;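 also: 0% = vehicle and 100% = reference inhibitor; higher value means more JC-1 retained so stronger ABCB1 efflux block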
# Starred values were filed as active, the others as inactive; . = no result given; + = active, no number.
SMILES,b-catenin transl,ABCG2 inh,PKD1 kinase inh,MT stabilizer,ABCB1 inh
Cc1sc2ncnc(SCC(=O)c3ccc4c(c3)OCCO4)c2c1-c1ccccc1,-1,13,-11,3,2
COc1ccc(/C=N/NC(=O)COc2ccccc2-c2ccccc2)cc1,142*,2,-5,13,-1
NC(=O)C1=C[C@H](c2csc3ccccc23)C[C@H](OCCCCO)O1,0,4,1,1,1
Cc1ccc(C=Nc2ccccc2C(N)=O)cc1,.,0,2,31*,0
O=C(O)C(=O)/C(=C\c1cccc2ccccc12)c1ccc2ccccc2n1,.,2,-1,41*,0
COc1ccc(/C=N\NC(=O)c2cccc([N+](=O)[O-])c2)cc1Cn1cc([N+](=O)[O-])cn1,1,5,-1,5,0
COc1ccc2[nH]c(=O)c(CN(CC3CCCO3)C(=O)Nc3ccccc3OC)cc2c1 (configuration not stated),2,3,-6,40*,1
CC1(C)Cc2nc3sc4c(=O)n(CC(=O)NCc5ccccc5)cnc4c3cc2CO1,.,2,-6,34*,0
COc1ccc(C2=NOC(C(=O)NCc3cccs3)C2)cc1OC (configuration not stated),.,19,0,41*,0
CCCCCCn1nc(C(=O)OCC(=O)NC2CCS(=O)(=O)C2)c2ccccc2c1=O (configuration not stated),-2,5,-7,5,0
Cc1ccc(NC(=O)c2cncc(Br)c2)c(O)c1,1,7,1,4,0
CC(=O)Nc1ccc(NC(=O)C(C)Oc2ccc(Cl)cc2Cl)cc1 (configuration not stated),-4,10,0,3,-1
Cn1c(=O)c2c(nc(CN3CCCCC3)n2CCc2ccccc2)n(C)c1=O,-5,13,-12,3,1
CCOc1ccc(NS(=O)(=O)c2cc(NC(=O)c3ccc(C)cc3)ccc2Cl)cc1,24,2,-4,21*,1
CCc1nn(-c2cc(Cl)ccc2OC)c2c1C(=O)CCC2,11,3,3,27*,1
O=C(Nc1cc(C(F)(F)F)ccc1N1CCOCC1)c1ccco1,0,2,-13,3,0
CCOc1ccc2[nH]c(=O)c(CN(Cc3ccc(F)cc3)C(=O)c3ccco3)cc2c1,-4,20,-5,47*,3
CCCn1c(NCc2ccccc2NS(=O)(=O)c2ccc(C)cc2)nc2ccccc21,-3,0,-8,21*,.
Cc1nc2cc(C(=O)N3c4ccccc4CC3C)ccc2s1 (configuration not stated),47,1,-6,26*,0
COc1ccccc1N1CCN(C(=O)c2ccc(Cl)c(S(=O)(=O)NCc3ccco3)c2)CC1,129*,5,-2,50*,1
COc1ccccc1N1CCN(C2CCN(C(=O)COc3ccccc3)CC2)CC1,-2,3,0,7,1
Cc1ccc(C(=O)NCc2ccco2)cc1S(=O)(=O)Nc1cccc(Cl)c1,-4,3,-4,2,1
C=CCn1c(SCc2c(C)noc2C)nc2sc3c(c2c1=O)CCCC3,2,18,0,20,8
O=C(c1cc([N+](=O)[O-])ccc1N1CCOCC1)N1CCOCC1,0,14,3,5,1
NC(=O)c1cc2c3ccccc3ccn2c1-c1ccccc1,102*,.,.,.,.
SMILES,b-catenin transl,ABCG2 inh,PKD1 kinase inh,MT stabilizer,ABCB1 inh
COc1ccc(NC(=O)CN(c2ccc([N+](=O)[O-])cc2)S(=O)(=O)c2ccccc2)cc1,3,5,-5,14*,6
CCOc1ccccc1NC(=O)CC1Nc2ccccc2NC1=O (configuration not stated),1,2,-9,3,1
COc1ccc(CC(=O)Nc2nnc(C)s2)cc1,3,2,1,1,1
CCOc1ccc(/C(C)=N/NC(=O)C(OC)c2ccccc2)cc1 (configuration not stated),6,-1,3,10*,0
O=[N+]([O-])c1ccc(/C=C/C2=NN(c3ccccc3)C(c3ccco3)C2)cc1 (configuration not stated),.,+,9,8,+
Cc1ccc2c(c1)c1c(n2CC(O)CNC2CCCCC2)CCCC1 (configuration not stated),1,1,1,36*,2
Cc1c(C(=O)N/N=C/c2ccc(N(C)C)cc2)[nH]c2ccc(Cl)cc12,41,-5,-1,15,-1
O=C(NCCCN1CCOCC1)C(=O)N/N=C/c1c(Cl)cccc1Cl,1,0,1,2,0
C=CCn1cc(/C=N\NC(=O)c2cc3c(ccc4ccccc43)o2)c2ccccc21,.,5,-2,7,1
COCCCNC1=C(Cl)C(=O)c2ccccc2C1=O,2,.,.,.,.
COC(=O)[C@H](C)NC(=O)Nc1cc(Cl)ccc1C,0,1,-11,4,0
CC1=C(C(=O)Nc2cccc(F)c2)C(c2ccsc2)C2=C(CC(C)(C)CC2=O)N1 (configuration not stated),76*,12,6,12*,1
COC(=O)c1[nH]c2c(c1C)C(=O)CC(c1ccccc1)C2 (configuration not stated),56*,1,-1,4,0
CCOC(=O)CC(NC(=O)Cn1nnc(-c2ccccc2)n1)c1ccc(OC)cc1 (configuration not stated),-2,0,-4,2,1
COc1cccc2c(SCC(=O)N/N=C/c3ccccc3)cc(C)nc12,8,6,1,4,2
Cc1cccc2c(N)c3c(nc12)CCCC3 (tested in a mixture with another compound),1,1,0,2,0
O=C(Cn1nnc(-c2ccccc2NC(=O)c2ccco2)n1)Nc1ccccc1,0,14,-15,14,1
COc1ccc(/C=N/NC(N)=S)cc1OC(=O)c1cccc2ccccc12,.,2,1,35*,0
O=C1CSC(c2cn(-c3ccccc3)nc2-c2cc3ccccc3oc2=O)N1Cc1ccccc1 (configuration not stated),.,4,7,31*,3
COC(=O)c1ccc(CSc2nnc(C)n2N)o1,3,2,9,5,0
COc1ccc(/C=N/NC(=O)CCSc2nc3ccccc3s2)cc1,131*,17,-3,29*,1
COc1nc2c(c(-c3cc(Br)cs3)c1C#N)Cc1ccccc1-2,1,.,.,.,.
Cc1ccc(OCC(=O)N2CCN(S(C)(=O)=O)CC2)cc1,-1,.,.,.,.
